Assay results taken from ChEMBL document CHEMBL3102805, “Truncated Orexin Peptides: Structure-Activity Relationship Studies” (ACS Med Chem Lett, 2013).
The source made the active and inactive calls. No cut-off for these calls is given here. Where a SMILES comes first, the peptide text is derived from it.

Key:
[1] = target: T1, Orexin receptor type 2 (Homo sapiens) (UniProt O43614); experiment: Agonist activity at human OX2 receptor overexpressed in CHO-RD-HGA16 cells assessed as calcium mobilization at 10 uM after 15 mins by fluorescence assay relative to control; format: functional, cell-based
T1 sequence (whole entry): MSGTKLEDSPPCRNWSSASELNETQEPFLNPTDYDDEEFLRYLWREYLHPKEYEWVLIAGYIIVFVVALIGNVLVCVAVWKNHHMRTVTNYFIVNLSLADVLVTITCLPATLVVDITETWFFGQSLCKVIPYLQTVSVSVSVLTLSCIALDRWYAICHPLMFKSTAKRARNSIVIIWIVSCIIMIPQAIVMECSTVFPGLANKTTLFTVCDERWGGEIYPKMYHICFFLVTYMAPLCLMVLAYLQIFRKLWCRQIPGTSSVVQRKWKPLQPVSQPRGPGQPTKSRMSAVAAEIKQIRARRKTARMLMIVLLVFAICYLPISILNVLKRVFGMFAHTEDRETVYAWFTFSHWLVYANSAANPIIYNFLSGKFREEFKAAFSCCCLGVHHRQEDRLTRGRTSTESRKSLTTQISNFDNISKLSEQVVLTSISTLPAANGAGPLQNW

[2] = target: T2, Orexin/Hypocretin receptor type 1 (Homo sapiens) (UniProt O43613); experiment: Agonist activity at human OX1 receptor overexpressed in CHO-RD-HGA16 cells assessed as calcium mobilization at 10 uM after 15 mins by fluorescence assay relative to control; format: functional, cell-based
T2 sequence (whole entry): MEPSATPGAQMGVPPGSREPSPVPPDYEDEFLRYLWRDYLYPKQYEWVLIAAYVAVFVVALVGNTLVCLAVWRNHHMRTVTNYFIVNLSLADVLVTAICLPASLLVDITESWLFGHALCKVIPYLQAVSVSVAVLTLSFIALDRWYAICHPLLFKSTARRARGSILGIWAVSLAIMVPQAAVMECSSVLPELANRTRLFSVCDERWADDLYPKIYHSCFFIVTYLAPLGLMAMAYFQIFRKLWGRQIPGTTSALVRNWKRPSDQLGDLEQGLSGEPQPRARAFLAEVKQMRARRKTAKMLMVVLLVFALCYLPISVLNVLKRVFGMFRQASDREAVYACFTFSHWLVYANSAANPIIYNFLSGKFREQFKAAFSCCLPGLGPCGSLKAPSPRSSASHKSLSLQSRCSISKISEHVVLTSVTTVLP

Orexin receptor type 2 = target: T3, Orexin receptor type 2 (Homo sapiens, UniProt O43614); experiment: Agonist activity at human OX2 receptor overexpressed in CHO-RD-HGA16 cells assessed as calcium mobilization after 15 mins by fluorescence assay; format: functional, cell-based
T3 sequence (O43614 whole entry): T1 sequence (whole entry)

Homo sapiens = species on record: Homo sapiens; experiment: Selectivity ratio of EC50 for human OX2 receptor to EC50 for human OX1 receptor
[3] = target: T4, Orexin/Hypocretin receptor type 1 (Homo sapiens, UniProt O43613); experiment: Agonist activity at human OX1 receptor overexpressed in CHO-RD-HGA16 cells assessed as calcium mobilization after 15 mins by fluorescence assay; format: functional, cell-based
T4 sequence (O43613 whole entry): T2 sequence (whole entry)
Method in brief: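 EC50 from 8-point half-log concentration-response curves. Values are means of at least three independent experiments in duplicate, with SEM, or means of two independent duplicate experiments.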

SMILES | Activity [1] | Activity [2] | Percent activation at 10 uM [1] [%] | also measured
CC[C@@H](C)[C@@H](NC(=O)CNC(=O)[C@H](C)NC(=O)[C@H](C)NC(=O)[C@H](Cc1cnc[nH]1)NC(=O)[C@H](CC(N)=O)NC(=O)CNC(=O)[C@H](C)NC(=O)CNC(=O)[C@H](Cc1cnc[nH]1)NC(=O)[C@H](CC(C)C)NC(=O)[C@H](CC(C)C)NC(=O)[C@H](CCC(=O)O)NC(=O)[C@@H](N)Cc1ccc(O)cc1)C(=O)N[C@@H](CC(C)C)C(=O)N[C@H](C(=O)N[C@@H](CC(C)C)C(N)=O)[C@@H](C)O | inactive | inactive |  | 
CC[C@H](C)[C@H](NC(=O)CNC(=O)[C@@H](C)NC(=O)[C@H](C)NC(=O)[C@H](Cc1cnc[nH]1)NC(=O)[C@H](CC(N)=O)NC(=O)CNC(=O)[C@H](C)NC(=O)CNC(=O)[C@H](Cc1cnc[nH]1)NC(=O)[C@H](CC(C)C)NC(=O)[C@H](CC(C)C)NC(=O)[C@H](CCC(=O)O)NC(=O)[C@@H](N)Cc1ccc(O)cc1)C(=O)N[C@@H](CC(C)C)C(=O)N[C@H](C(=O)N[C@@H](CC(C)C)C(N)=O)[C@@H](C)O |  | inactive | < 50 | 
CC[C@H](C)[C@H](NC(=O)CNC(=O)[C@H](C)NC(=O)[C@H](C)NC(=O)[C@H](Cc1cnc[nH]1)NC(=O)[C@@H](CC(N)=O)NC(=O)CNC(=O)[C@H](C)NC(=O)CNC(=O)[C@H](Cc1cnc[nH]1)NC(=O)[C@H](CC(C)C)NC(=O)[C@H](CC(C)C)NC(=O)[C@H](CCC(=O)O)NC(=O)[C@@H](N)Cc1ccc(O)cc1)C(=O)N[C@@H](CC(C)C)C(=O)N[C@H](C(=O)N[C@@H](CC(C)C)C(N)=O)[C@@H](C)O |  | inactive | < 50 | 
CC[C@H](C)[C@H](NC(=O)CNC(=O)[C@H](C)NC(=O)[C@H](C)NC(=O)[C@H](Cc1cnc[nH]1)NC(=O)[C@H](CC(N)=O)NC(=O)CNC(=O)[C@H](C)NC(=O)CNC(=O)[C@H](Cc1cnc[nH]1)NC(=O)[C@H](CC(C)C)NC(=O)[C@H](CC(C)C)NC(=O)[C@H](CCC(=O)O)NC(=O)[C@@H](N)Cc1ccc(O)cc1)C(=O)N[C@@H](CC(C)C)C(=O)N[C@@H](C(=O)N[C@@H](CC(C)C)C(N)=O)[C@H](C)O | inactive | inactive |  | 
CC[C@H](C)[C@H](NC(=O)CNC(=O)[C@H](C)NC(=O)[C@H](C)NC(=O)[C@H](Cc1cnc[nH]1)NC(=O)[C@H](CC(N)=O)NC(=O)CNC(=O)[C@H](C)NC(=O)CNC(=O)[C@H](Cc1cnc[nH]1)NC(=O)[C@H](CC(C)C)NC(=O)[C@H](CC(C)C)NC(=O)[C@H](CCC(=O)O)NC(=O)[C@@H](N)Cc1ccc(O)cc1)C(=O)N[C@@H](CC(C)C)C(=O)N[C@H](C(=O)N[C@H](CC(C)C)C(N)=O)[C@@H](C)O | inactive | inactive |  | 
CC[C@H](C)[C@H](NC(=O)CNC(=O)[C@H](C)NC(=O)[C@H](C)NC(=O)[C@H](Cc1cnc[nH]1)NC(=O)[C@H](CC(N)=O)NC(=O)CNC(=O)[C@H](C)NC(=O)CNC(=O)[C@H](Cc1cnc[nH]1)NC(=O)[C@H](CC(C)C)NC(=O)[C@H](CC(C)C)NC(=O)[C@H](CCC(=O)O)NC(=O)[C@@H](N)Cc1ccc(O)cc1)C(=O)N[C@H](CC(C)C)C(=O)N[C@H](C(=O)N[C@@H](CC(C)C)C(N)=O)[C@@H](C)O |  | inactive | < 50 | 
CC[C@H](C)[C@H](NC(=O)CNC(=O)[C@H](C)NC(=O)[C@H](C)NC(=O)[C@H](Cc1cnc[nH]1)NC(=O)[C@H](CC(N)=O)NC(=O)CNC(=O)[C@H](C)NC(=O)CNC(=O)[C@@H](N)Cc1cnc[nH]1)C(=O)N[C@@H](CC(C)C)C(=O)N[C@H](C(=O)N[C@@H](CC(C)C)C(N)=O)[C@@H](C)O (H-HGAGNHAAGILTL-NH2) |  |  |  | Calcium response at 10 uM relative to control [2]: < 50%
CC[C@H](C)[C@H](NC(=O)CNC(=O)[C@H](C)NC(=O)[C@H](C)NC(=O)[C@H](Cc1cnc[nH]1)NC(=O)[C@H](CC(N)=O)NC(=O)CNC(=O)[C@H](CO)NC(=O)[C@H](C)NC(=O)[C@H](CCC(N)=O)NC(=O)[C@H](CC(C)C)NC(=O)[C@H](CC(C)C)NC(=O)[C@H](CCCNC(=N)N)NC(=O)[C@@H](N)CCC(N)=O)C(=O)N[C@@H](CC(C)C)C(=O)N[C@H](C(=O)N[C@@H](CCSC)C(N)=O)[C@@H](C)O (H-QRLLQASGNHAAGILTM-NH2) |  |  |  | EC50 (Orexin receptor type 2): 1040 nM; Calcium response at 10 uM relative to control [2]: < 50%
CC[C@H](C)[C@H](NC(=O)[C@H](C)NC(=O)[C@H](C)NC(=O)[C@H](C)NC(=O)[C@H](Cc1cnc[nH]1)NC(=O)[C@H](CC(N)=O)NC(=O)CNC(=O)[C@H](C)NC(=O)CNC(=O)[C@H](Cc1cnc[nH]1)NC(=O)[C@H](CC(C)C)NC(=O)[C@H](CC(C)C)NC(=O)[C@H](CCC(=O)O)NC(=O)[C@@H](N)Cc1ccc(O)cc1)C(=O)N[C@@H](CC(C)C)C(=O)N[C@H](C(=O)N[C@@H](CC(C)C)C(N)=O)[C@@H](C)O (H-YELLHGAGNHAAAILTL-NH2) |  |  | < 50 | Calcium response at 10 uM relative to control [2]: < 50%
CC(C)C[C@H](NC(=O)[C@@H](NC(=O)[C@H](CC(C)C)NC(=O)[C@H](C)NC(=O)CNC(=O)[C@H](C)NC(=O)[C@H](C)NC(=O)[C@H](Cc1cnc[nH]1)NC(=O)[C@H](CC(N)=O)NC(=O)CNC(=O)[C@H](C)NC(=O)CNC(=O)[C@H](Cc1cnc[nH]1)NC(=O)[C@H](CC(C)C)NC(=O)[C@H](CC(C)C)NC(=O)[C@H](CCC(=O)O)NC(=O)[C@@H](N)Cc1ccc(O)cc1)[C@@H](C)O)C(N)=O (H-YELLHGAGNHAAGALTL-NH2) | inactive | inactive |  | 
CC[C@H](C)[C@H](NC(=O)CNC(=O)[C@H](C)NC(=O)[C@H](C)NC(=O)[C@H](Cc1cnc[nH]1)NC(=O)[C@H](CC(N)=O)NC(=O)CNC(=O)[C@H](C)NC(=O)CNC(=O)[C@H](Cc1cnc[nH]1)NC(=O)[C@H](CC(C)C)NC(=O)[C@H](CC(C)C)NC(=O)[C@H](CCC(=O)O)NC(=O)[C@@H](N)Cc1ccc(O)cc1)C(=O)N[C@@H](C)C(=O)N[C@H](C(=O)N[C@@H](CC(C)C)C(N)=O)[C@@H](C)O (H-YELLHGAGNHAAGIATL-NH2) | inactive | inactive |  | 
CC[C@H](C)[C@H](NC(=O)CNC(=O)[C@H](C)NC(=O)[C@H](C)NC(=O)[C@H](Cc1cnc[nH]1)NC(=O)[C@H](CC(N)=O)NC(=O)CNC(=O)[C@H](C)NC(=O)CNC(=O)[C@H](Cc1cnc[nH]1)NC(=O)[C@H](CC(C)C)NC(=O)[C@@H]1CCCN1C(=O)[C@H](CCC(=O)O)NC(=O)[C@@H](N)Cc1ccc(O)cc1)C(=O)N[C@@H](CC(C)C)C(=O)N[C@H](C(=O)N[C@@H](CC(C)C)C(N)=O)[C@@H](C)O (H-YEPLHGAGNHAAGILTL-NH2) |  |  |  | Ratio EC50 (Homo sapiens): 1.2; EC50 (Orexin receptor type 2): 1010 nM; EC50 [3]: 865 nM
CC[C@H](C)[C@H](NC(=O)CNC(=O)[C@H](C)NC(=O)[C@H](C)NC(=O)[C@H](Cc1cnc[nH]1)NC(=O)[C@H](CC(N)=O)NC(=O)CNC(=O)[C@H](C)NC(=O)CNC(=O)[C@H](Cc1cnc[nH]1)NC(=O)[C@H](CC(C)C)NC(=O)[C@H](CC(C)C)NC(=O)[C@@H]1CCCN1C(=O)[C@@H](N)Cc1ccc(O)cc1)C(=O)N[C@@H](CC(C)C)C(=O)N[C@H](C(=O)N[C@@H](CC(C)C)C(N)=O)[C@@H](C)O (H-YPLLHGAGNHAAGILTL-NH2) |  |  |  | Ratio EC50 (Homo sapiens): 5.1; EC50 (Orexin receptor type 2): 729 nM; EC50 [3]: 143 nM
